Measurements reported in ChEMBL document CHEMBL1136803, “Azasterols as inhibitors of sterol 24-methyltransferase in Leishmania species and Trypanosoma cruzi” (J Med Chem, 2003).
Where “and” joins values, the source holds several entries; their conditions need not be identical. Identical values can stand only once.

What was measured:
[1] = In vitro inhibitory concentration against Trypanosoma cruzi epimastigotes; format: functional
How it was run: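 T. cruzi Y strain epimastigotes in liver infusion tryptose medium with 10% fetal bovine serum at 28 °C; exponential-phase parasites incubated with compound 96 h, counted by Neubauer hemocytometer. IC₅₀ from I = Imax·C/(IC₅₀+C), Imax 100%.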

Leishmania amazonensis [2] = test: In vitro inhibitory concentration against Leishmania amazonensis promastigotes; format: functional, organism-based
How it was run: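 L. amazonensis MHOM/BR/75/Josefa promastigotes (mouse-passaged) in Warren's medium with 10% fetal bovine serum at 25 °C; exponential-phase cells incubated with compound 96 h, counted by Neubauer hemocytometer. IC₅₀ from I = Imax·C/(IC₅₀+C), Imax 100%.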

Leishmania amazonensis [3] = test: (§1) Effect of compound on free sterol compositions of leishmania mexicana amazonensis promastigotes at a concentration of 0.1 uM; format: functional
How it was run: (§2)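 L. mexicana amazonensis promastigotes grown in LIT medium with lactalbumin and 10% fetal calf serum at 26 °C without agitation; cultures started at 2 × 10⁶ cells/mL, drug added at 0.5–1 × 10⁷ cells/mL. Total lipids extracted, split into neutral and polar fractions by silicic acid chromatography, sterols analysed by gas-liquid chromatography; read-out is % 24-alkylated vs 24-nonalkylated sterols.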

Leishmania amazonensis [4] = test: In vitro inhibitory concentration against Leishmania amazonensis intracellular amastigotes; format: functional, organism-based
How it was run: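 Swiss mouse peritoneal macrophages adhered 24 h at 37 °C, 5% CO₂, infected with stationary-phase L. amazonensis promastigotes (1:10) at 35 °C for 2 h, washed, held 24 h drug-free, then exposed to compound for 96 h. Bouin-fixed, Giemsa-stained; percentage of infected cells scored, IC₅₀ from hyperbolic inhibition function I = Imax·C/(IC₅₀+C).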

Leishmania donovani = test: In vitro inhibitory concentration against Leishmania donovani intracellular amastigotes; format: functional, organism-based
How it was run: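 CD1 mouse starch-induced peritoneal macrophages in RPMI1640 + 10% HIFCS, 37 °C, 5% CO₂, infected with hamster-spleen L. donovani MHOM/ET/67/L82 amastigotes (5:1); after 24 h drug exposure for 5 days, overlay replaced day 3, top concentration 30 μg/mL, quadruplicates. Methanol-fixed, Giemsa-stained, scored microscopically; ED₅₀ by curve fitting; Pentostam positive control.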

Leishmania amazonensis [5] = test: as §1; format: functional; how it was run: as §2; remark: listed apart in the source
[6] = In vitro inhibitory concentration against Trypanosoma cruzi intracellular amastigotes; format: functional, cell-based
[7] = Evaluated for its toxicity against KB cells; format: cell-based; details: Homo sapiens
How it was run: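 KB cells seeded at 4 × 10⁴/mL in RPMI 1640 + 10% HIFCS, 24 h at 37 °C, 5% CO₂, then exposed to 300, 30, 3 and 0.3 μg/mL in triplicate for 72 h; podophyllotoxin positive control. AlamarBlue added for 2–4 h, fluorescence at EX/EM 530/585 nm; ED₅₀ relative to blanks and untreated controls.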

Leishmania amazonensis [8] = test: Effect of compound on free sterol composition of leishmania mexicana amazonensis promastigotes at a concentration of 0 uM,; format: functional; how it was run: as §2
Leishmania amazonensis [9] = test: Effect of compound on free sterol compositions of leishmania mexicana amazonensis promastigotes at a concentration of 1.0 uM; format: functional; how it was run: as §2
Leishmania amazonensis [10] = test: Effect of compound on free sterol compositions of leishmania mexicana amazonensis promastigotes at a concentration of 0.01 uM; format: functional; how it was run: as §2
Leishmania amazonensis [11] = test: Effect on free sterol compositions of leishmania mexicana amazonensis promastigotes at a concentration of 0.1 uM; format: functional; how it was run: as §2

SMILES | IC50 [1] [µM] | IC50 (Leishmania amazonensis [2]) [µM] | Effect (Leishmania amazonensis [3]) [%] | IC50 (Leishmania amazonensis [4]) [µM] | IC50 (Leishmania donovani) [µM] | Effect (Leishmania amazonensis [5]) [%] | IC50 [6] [µM] | IC50 [7] [µM] | Effect (Leishmania amazonensis [8]) [%] | Effect (Leishmania amazonensis [9]) [%] | Effect (Leishmania amazonensis [10]) [%] | Effect (Leishmania amazonensis [11])
CC(O)(C1CCCCN1)[C@H]1CC[C@H]2[C@@H]3CCC4C[C@@H](O[Si](C)(C)C(C)(C)C)CC[C@]4(C)[C@H]3CC[C@]12C (some centres undefined) | 0.6 | 1.09 | 8.5 | 0.02 | > 58 | <1 | 50 | > 579 | – | – | – | –
CC(O)(C1CCCCN1)[C@H]1CC[C@H]2[C@@H]3CCC4C[C@@H](O)CC[C@]4(C)[C@H]3CC[C@]12C (some centres undefined) | 0.94 | 0.1 | 11.1 | 0.01 | 8.9 | 64.2 | 7.4 | 11.9 | 9.8 | – | – | –
CC(O)(c1ccccn1)[C@H]1CC[C@H]2[C@@H]3CCC4C[C@@H](O[Si](C)(C)C(C)(C)C)CC[C@]4(C)[C@H]3CC[C@]12C (some centres undefined) | 0.68 | 1.88 | – | 1 | > 59 | – | > 59 | > 586 | – | – | – | –
CCC(=O)N1CCCC(C(C)(O)[C@H]2CC[C@H]3[C@@H]4CCC5C[C@@H](O)CC[C@]5(C)[C@H]4CC[C@]23C)C1 (some centres undefined) | – | – | 11.7 | – | 37.9 | – | 64.6 | 336 | – | 49.7 | – | –
CCC(=O)N1CCCCC1C(C)(O)[C@H]1CC[C@H]2[C@@H]3CCC4C[C@@H](O)CC[C@]4(C)[C@H]3CC[C@]12C (some centres undefined) | – | – | 17.7 | – | 23.1 | 4.4 | 22.8 | 11.1 | – | – | – | –
CC(O)(c1cccnc1)[C@H]1CC[C@H]2[C@@H]3CCC4C[C@@H](O)CC[C@]4(C)[C@H]3CC[C@]12C (some centres undefined) | 0.62 | 4.24 | 12.4 | 3 | 23.4 | 41.9 | 13.3 | > 755 | – | – | 4.7 | 3.1% and 4.1% and 11.1%
CC(O)(c1ccncc1Cl)[C@H]1CC[C@H]2[C@@H]3CCC4C[C@@H](O[Si](C)(C)C(C)(C)C)CC[C@]4(C)[C@H]3CCC12C (some centres undefined) | – | – | – | – | > 55 | – | > 55 | 234 | – | – | – | –
CC(O)(c1ccncc1)[C@H]1CC[C@H]2[C@@H]3CCC4C[C@@H](O[Si](C)(C)C(C)(C)C)CC[C@]4(C)[C@H]3CC[C@]12C (some centres undefined) | 0.67 | 3.21 | – | 2 | 15 | – | 6.1 | 574 | – | – | – | –
CCC(=O)N1CCCCC1C(C)(O)[C@H]1CC[C@H]2[C@@H]3CCC4C[C@@H](O[Si](C)(C)C(C)(C)C)CC[C@]4(C)[C@H]3CC[C@]12C (some centres undefined) | 1 | 10.3 | – | 8 | > 52 | – | > 52 | > 520 | – | – | – | –
CC(O)(C1CCCNC1)[C@H]1CC[C@H]2[C@@H]3CCC4C[C@@H](O)CC[C@]4(C)[C@H]3CC[C@]12C (some centres undefined) | – | – | 13.1 | – | 4.8 | 63.7 | 18 | 29.2 | – | – | – | –
CC(O)(c1ccncc1Cl)[C@H]1CC[C@H]2[C@@H]3CCC4C[C@@H](O)CC[C@]4(C)[C@H]3CC[C@]12C (some centres undefined) | – | – | – | – | > 69 | – | 50 | < 0.7 | – | – | – | –
CC(O)(c1ccccn1)[C@H]1CC[C@H]2[C@@H]3CCC4C[C@@H](O)CC[C@]4(C)[C@H]3CC[C@]12C (some centres undefined) | 1.03 | 1.14 | 15.5 | 1 | 14.6 | 1.6 | 32.9 | 11.3 | – | – | – | –
CC(O)(c1cccnc1)[C@H]1CC[C@H]2[C@@H]3CCC4C[C@@H](O[Si](C)(C)C(C)(C)C)CC[C@]4(C)[C@H]3CC[C@]12C (some centres undefined) | 1.2 | 1.75 | – | 1.5 | 13.9 | – | 51.2 | > 586 | – | – | – | 6.6%
CCC(=O)N1CCCC(C(C)(O)[C@H]2CC[C@H]3[C@@H]4CCC5C[C@@H](O[Si](C)(C)C(C)(C)C)CC[C@]5(C)[C@H]4CC[C@]23C)C1 (some centres undefined) | 0.6 | 1.21 | – | 1 | > 52 | – | > 52 | > 520 | – | – | – | –
CC(O)(c1ccncc1)[C@H]1CC[C@H]2[C@@H]3CCC4C[C@@H](O)CC[C@]4(C)[C@H]3CC[C@]12C (some centres undefined) | 0.68 | 3.41 | – | 3 | 11.3 | – | 35 | 30.7 | – | – | – | –
CC(O)(C1CCCNC1)[C@H]1CC[C@H]2[C@@H]3CCC4C[C@@H](O[Si](C)(C)C(C)(C)C)CC[C@]4(C)[C@H]3CC[C@]12C (some centres undefined) | 1.01 | 1.4 | – | 1 | 6.4 | – | 42.1 | 2.5 | – | – | – | –
